Measured values reported in publication PMC12783166 (Clinical Pharmacokinetics, 2025).

Key:
BCRP = conditions: cited from earlier work
[1] = tested on: cytochrome P450 3A4 (CYP3A4); conditions: cited from earlier work
[2] = Individual predicted steady-state exposures; type: in vivo, human
Method in brief: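 Steady-state AUC24, Ctrough, Cmax and Cavg were derived from each individual's Bayesian post hoc estimates from the final three-compartment population PK model, with sequential zero-/first-order lagged absorption. Values are summarised per […] as mean (SD) and median (5th–95th percentile).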

Cavg, Mean (SD) ([2]; ADVANCE EM, 10 mg QD): 21.9 (14) ng/mL
Cavg, Median (5th to 95th percentile) ([2]; ADVANCE EM, 10 mg QD): 19.3 (5.35–163) ng/mL
Ctrough, Mean (SD) ([2]; ADVANCE EM, 10 mg QD): 3.24 (3.1) ng/mL
Ctrough, Median (5th to 95th percentile) ([2]; ADVANCE EM, 10 mg QD): 2.62 (0.576–35.2) ng/mL
Time above ½EC90 (4.2 ng/mL or 7 nM), Mean (SD) ([2]; ADVANCE EM, 10 mg QD): 18.1 (3.8) hr
Time above ½EC90 (4.2 ng/mL or 7 nM), Median (5th to 95th percentile) ([2]; ADVANCE EM, 10 mg QD): 18.0 (8.00–24.0) hr
Cavg, Mean (SD) ([2]; ADVANCE EM, 30 mg QD): 76.1 (54) ng/mL
Cavg, Median (5th to 95th percentile) ([2]; ADVANCE EM, 30 mg QD): 65.1 (19.0–466) ng/mL
Ctrough, Mean (SD) ([2]; ADVANCE EM, 30 mg QD): 12.0 (16) ng/mL
Ctrough, Median (5th to 95th percentile) ([2]; ADVANCE EM, 30 mg QD): 8.85 (2.02–202) ng/mL
Time above ½EC90 (4.2 ng/mL or 7 nM), Mean (SD) ([2]; ADVANCE EM, 30 mg QD): 23.7 (1.2) hr
Time above ½EC90 (4.2 ng/mL or 7 nM), Median (5th to 95th percentile) ([2]; ADVANCE EM, 30 mg QD): 24.0 (16.0–24.0) hr
Cavg, Mean (SD) ([2]; ADVANCE EM, 60 mg QD): 156 (94) ng/mL
Cavg, Median (5th to 95th percentile) ([2]; ADVANCE EM, 60 mg QD): 134 (33.9–874) ng/mL
Ctrough, Mean (SD) ([2]; ADVANCE EM, 60 mg QD): 23.8 (30) ng/mL
Ctrough, Median (5th to 95th percentile) ([2]; ADVANCE EM, 60 mg QD): 18.4 (3.63–373) ng/mL
Time above ½EC90 (4.2 ng/mL or 7 nM), Mean (SD) ([2]; ADVANCE EM, 60 mg QD): 24.0 (0.22) hr
Time above ½EC90 (4.2 ng/mL or 7 nM), Median (5th to 95th percentile) ([2]; ADVANCE EM, 60 mg QD): 24.0 (21.5–24.0) hr
Cavg, Mean (SD) ([2]; CGP-MD-01 EM, 10 mg QD): 19.2 (6.7) ng/mL
Cavg, Median (5th to 95th percentile) ([2]; CGP-MD-01 EM, 10 mg QD): 19.3 (7.01–52.2) ng/mL
Ctrough, Mean (SD) ([2]; CGP-MD-01 EM, 10 mg QD): 2.80 (1.4) ng/mL
Ctrough, Median (5th to 95th percentile) ([2]; CGP-MD-01 EM, 10 mg QD): 2.58 (0.738–9.95) ng/mL
Time above ½EC90 (4.2 ng/mL or 7 nM), Mean (SD) ([2]; CGP-MD-01 EM, 10 mg QD): 17.8 (3.5) hr
Time above ½EC90 (4.2 ng/mL or 7 nM), Median (5th to 95th percentile) ([2]; CGP-MD-01 EM, 10 mg QD): 18.0 (9.00–24.0) hr
Cavg, Mean (SD) ([2]; CGP-MD-01 EM, 30 mg BID): 162 (85) ng/mL
Cavg, Median (5th to 95th percentile) ([2]; CGP-MD-01 EM, 30 mg BID): 132 (50.6–476) ng/mL
Ctrough, Mean (SD) ([2]; CGP-MD-01 EM, 30 mg BID): 60.7 (44) ng/mL
Ctrough, Median (5th to 95th percentile) ([2]; CGP-MD-01 EM, 30 mg BID): 44.5 (13.3–277) ng/mL
Time above ½EC90 (4.2 ng/mL or 7 nM), Mean (SD) ([2]; CGP-MD-01 EM, 30 mg BID): 12.0 (0.0) hr
Time above ½EC90 (4.2 ng/mL or 7 nM), Median (5th to 95th percentile) ([2]; CGP-MD-01 EM, 30 mg BID): 12.0 (12.0–12.0) hr
Cavg, Mean (SD) ([2]; CGP-MD-01 EM, 30 mg QD): 71.3 (36) ng/mL
Cavg, Median (5th to 95th percentile) ([2]; CGP-MD-01 EM, 30 mg QD): 66.2 (30.6–310) ng/mL
Ctrough, Mean (SD) ([2]; CGP-MD-01 EM, 30 mg QD): 11.2 (16) ng/mL
Ctrough, Median (5th to 95th percentile) ([2]; CGP-MD-01 EM, 30 mg QD): 8.97 (3.68–203) ng/mL
Time above ½EC90 (4.2 ng/mL or 7 nM), Mean (SD) ([2]; CGP-MD-01 EM, 30 mg QD): 24.0 (0.19) hr
Time above ½EC90 (4.2 ng/mL or 7 nM), Median (5th to 95th percentile) ([2]; CGP-MD-01 EM, 30 mg QD): 24.0 (21.5–24.0) hr
Cavg, Mean (SD) ([2]; CGP-MD-01 EM, 60 mg BID): 331 (200) ng/mL
Ctrough, Mean (SD) ([2]; CGP-MD-01 EM, 60 mg BID): 133 (140) ng/mL
Ctrough, Median (5th to 95th percentile) ([2]; CGP-MD-01 EM, 60 mg BID): 101 (26.1–972) ng/mL
Time above ½EC90 (4.2 ng/mL or 7 nM), Mean (SD) ([2]; CGP-MD-01 EM, 60 mg BID): 12.0 (0.0) hr
Time above ½EC90 (4.2 ng/mL or 7 nM), Median (5th to 95th percentile) ([2]; CGP-MD-01 EM, 60 mg BID): 12.0 (12.0–12.0) hr
Cavg, Mean (SD) ([2]; CGP-MD-01 EM, 60 mg QD): 152 (93) ng/mL
Cavg, Median (5th to 95th percentile) ([2]; CGP-MD-01 EM, 60 mg QD): 144 (39.5–992) ng/mL
Ctrough, Mean (SD) ([2]; CGP-MD-01 EM, 60 mg QD): 23.6 (30) ng/mL
Ctrough, Median (5th to 95th percentile) ([2]; CGP-MD-01 EM, 60 mg QD): 19.5 (5.07–335) ng/mL
Time above ½EC90 (4.2 ng/mL or 7 nM), Mean (SD) ([2]; CGP-MD-01 EM, 60 mg QD): 24.0 (0.0) hr
Time above ½EC90 (4.2 ng/mL or 7 nM), Median (5th to 95th percentile) ([2]; CGP-MD-01 EM, 60 mg QD): 24.0 (24.0–24.0) hr
Cavg, Mean (SD) ([2]; ELEVATE EM, 60 mg QD): 147 (75) ng/mL
Cavg, Median (5th to 95th percentile) ([2]; ELEVATE EM, 60 mg QD): 138 (12.5–474) ng/mL
Ctrough, Mean (SD) ([2]; ELEVATE EM, 60 mg QD): 15.4 (13) ng/mL
Ctrough, Median (5th to 95th percentile) ([2]; ELEVATE EM, 60 mg QD): 13.4 (2.70–98.1) ng/mL
Time above ½EC90 (4.2 ng/mL or 7 nM), Mean (SD) ([2]; ELEVATE EM, 60 mg QD): 23.9 (0.79) hr
Time above ½EC90 (4.2 ng/mL or 7 nM), Median (5th to 95th percentile) ([2]; ELEVATE EM, 60 mg QD): 24.0 (17.5–24.0) hr
Cavg, Mean (SD) ([2]; PROGRESS CM, 30 mg BID): 157 (87) ng/mL
Compound: C[C@@H]1[C@H](c2c(F)ccc(F)c2F)C[C@H](NC(=O)c2cnc3c(c2)C[C@@]2(C3)C(=O)Nc3ncccc32)C(=O)N1CC(F)(F)F [atogepant, Atogepant]
Transporter substrate status (BCRP): substrate
Metabolizing enzyme [1]: primarily metabolized by cytochrome P450 3A4 (CYP3A4)
